Activity calls are given as the source filed them. No cut-off for these calls is given here.
Tests used:
Mus musculus [1] = species on record: Mus musculus; assay: Stimulation of alkaline phosphatase activity in mouse calvarial osteoblasts at 1 pM to 1 uM after 48 hrs by spectrophotometric analysis
How it was run: (§1)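 Calvarial osteoblasts were exposed to compounds over 1 pM to 1 µM. ALP activity was read spectrophotometrically as optical density at 405 nm. Results were expressed as % ALP activity, with EC50 and Emax derived from the concentration series.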

Mus musculus [2] = species on record: Mus musculus; assay: Stimulation of alkaline phosphatase activity in mouse calvarial osteoblasts at 1 pM to 1 uM after 48 hrs by spectrophotometric analysis relative to nifedipine
Mus musculus [3] = species on record: Mus musculus; assay: Stimulation of alkaline phosphatase activity in mouse calvarial osteoblasts assessed as concentration required for maximum activity after 48 hrs by spectrophotometric analysis; how it was run: as §1
[4] = Stimulation of alkaline phosphatase activity in mouse calvarial osteoblasts after 48 hrs by spectrophotometric analysis; how it was run: as §1
[5] = Cytotoxicity against mouse calvarial osteoblasts assessed as cell viability at 1 pM to 1 uM after 48 hrs by MTT assay; type: cell-based; details: calvarial osteoblast
Calvarial osteoblast [6] = assay: Induction of mineralization in mouse calvarial osteoblasts assessed as increase of mineralized nodules formation measuring concentration required for maximum activity after 21 days by alizarin red-S staining based spectrophotometric analysis; type: functional
Calvarial osteoblast [7] = assay: Induction of proliferation of mouse calvarial osteoblasts at 1 pM to 1 uM after 48 hrs; type: functional, cell-based
Calvarial osteoblast [8] = assay: Induction of osteoblastogenesis in mouse calvarial osteoblasts assessed as increase in COL1 expression at 100 pM to 10 nM by Western blotting analysis; type: functional, cell-based
Calvarial osteoblast [9] = assay: Induction of osteoblastogenesis in mouse calvarial osteoblasts assessed as increase in BMP2 expression at 100 pM to 10 nM by Western blotting analysis; type: functional, cell-based
Calvarial osteoblast [10] = assay: Induction of osteoblastogenesis in mouse calvarial osteoblasts assessed as increase in RUNX2 expression at 100 pM to 10 nM by Western blotting analysis; type: functional, cell-based
Calvarial osteoblast [11] = assay: Induction of osteoblastogenesis in mouse calvarial osteoblasts assessed as increase in expression of COL1 gene at 100 pM by qPCR analysis relative to control; type: functional, cell-based
Calvarial osteoblast [12] = assay: Induction of osteoblastogenesis in mouse calvarial osteoblasts assessed as increase in expression of osteocalcin gene at 100 pM by qPCR analysis relative to control; type: functional, cell-based
Calvarial osteoblast [13] = assay: Induction of osteoblastogenesis in mouse calvarial osteoblasts assessed as increase in expression of ALP gene at 100 pM by qPCR analysis relative to control; type: functional, cell-based
Calvarial osteoblast [14] = assay: Induction of osteoblastogenesis in mouse calvarial osteoblasts assessed as increase in expression of BMP2 gene at 100 pM by qPCR analysis relative to control; type: functional, cell-based
Calvarial osteoblast [15] = assay: Induction of osteoblastogenesis in mouse calvarial osteoblasts assessed as increase in expression of RUNX2 gene at 100 pM by qPCR analysis relative to control; type: functional, cell-based
Calvarial osteoblast [16] = assay: Induction of osteoblastogenesis in mouse calvarial osteoblasts assessed as increase in expression of COL1 gene at 100 pM to 10 nM by qPCR analysis relative to control; type: functional
Calvarial osteoblast [17] = assay: Induction of osteoblastogenesis in mouse calvarial osteoblasts assessed as increase in expression of osteocalcin gene at 100 pM to 10 nM by qPCR analysis relative to control; type: functional
Calvarial osteoblast [18] = assay: Induction of osteoblastogenesis in mouse calvarial osteoblasts assessed as increase in expression of ALP gene at 100 pM to 10 nM by qPCR analysis relative to control; type: functional
Calvarial osteoblast [19] = assay: Induction of osteoblastogenesis in mouse calvarial osteoblasts assessed as increase in expression of BMP2 gene at 100 pM to 10 nM by qPCR analysis relative to control; type: functional
Calvarial osteoblast [20] = assay: Induction of osteoblastogenesis in mouse calvarial osteoblasts assessed as increase in expression of RUNX2 gene at 100 pM to 10 nM by qPCR analysis relative to control; type: functional

SMILES	Activity (Mus musculus [1])	Activity (Mus musculus [2])	Concentration giving maximum ALP activity (Mus musculus [3])	EC50 [4]	other results
CCOC(=O)C1=C(C)NC2=C(C(=O)CC(C)(C)C2)C1c1cc(C(C)CC)c2oc(=O)c(C(=O)OCC)cc2c1 (racemic)	3%	inactive	100 pM	1.28 µM	
CCOC(=O)C1=C(C)NC2=C(C(=O)CC(C)(C)C2)C1c1cc(C(C)(C)C)c2oc(=O)c(C(=O)OCC)cc2c1 (racemic)	4%	inactive	10000 pM	1.56 µM	
CCOC(=O)C1=C(C)NC2=C(C(=O)CC(C)(C)C2)C1c1cc(C(C)CC)c2oc(=O)c(C(=O)OC)cc2c1 (racemic)	43%	17%	1 pM	1.01 µM	Activity [5]: Non-toxic; Concentration for maximum mineralization (Calvarial osteoblast [6]): 100 pM; Activity (Calvarial osteoblast [7]): Active; Activity (Calvarial osteoblast [8]): Active; Activity (Calvarial osteoblast [9]): Active; Activity (Calvarial osteoblast [10]): Active; Activity (Calvarial osteoblast [11]): Active; Activity (Calvarial osteoblast [12]): Active; Activity (Calvarial osteoblast [13]): Active; Activity (Calvarial osteoblast [14]): Active; Activity (Calvarial osteoblast [15]): Active; fold change (FC) (Calvarial osteoblast [16]): 1.5; fold change (FC) (Calvarial osteoblast [17]): 1.5; fold change (FC) (Calvarial osteoblast [18]): 1.5; fold change (FC) (Calvarial osteoblast [19]): 1.5; fold change (FC) (Calvarial osteoblast [20]): 1.5
COC(=O)c1cc2cc(C=O)cc(C(C)(C)C)c2oc1=O	inactive				
CCOC(=O)C1=C(C)NC2=C(C(=O)CCC2)C1c1cc(C(C)CC)c2oc(=O)c(C(=O)OCC)cc2c1 (racemic)	35%	14%	1 pM	1.01 µM	
CCOC(=O)C1=C(C)NC(C)=C(C(=O)OCC)C1c1cc(C(C)(C)C)c2oc(=O)c(C(=O)OC)cc2c1	70%	28%	100 pM	1.1 µM	Activity [5]: Non-toxic; Concentration for maximum mineralization (Calvarial osteoblast [6]): 100 pM; Activity (Calvarial osteoblast [7]): Active; Activity (Calvarial osteoblast [8]): Active; Activity (Calvarial osteoblast [9]): Active; Activity (Calvarial osteoblast [10]): Active; Activity (Calvarial osteoblast [11]): Active; Activity (Calvarial osteoblast [12]): Active; Activity (Calvarial osteoblast [13]): Active; Activity (Calvarial osteoblast [14]): Active; Activity (Calvarial osteoblast [15]): Active; fold change (FC) (Calvarial osteoblast [16]): 1.5; fold change (FC) (Calvarial osteoblast [17]): 1.5; fold change (FC) (Calvarial osteoblast [18]): 1.5; fold change (FC) (Calvarial osteoblast [19]): 1.5; fold change (FC) (Calvarial osteoblast [20]): 1.5
CCOC(=O)C1=C(C)NC(C)=C(C(=O)OCC)C1c1cc(C(C)CC)c2oc(=O)c(C(=O)OC)cc2c1 (centres undefined)	5%	inactive	100 pM	1.14 µM	
CCOC(=O)c1cc2cc(C=O)cc(C(C)CC)c2oc1=O (centres undefined)	6%	inactive	10000 pM	1.49 µM	
CCOC(=O)c1cc2cc(C=O)cc(C(C)(C)C)c2oc1=O	inactive				
CCOC(=O)C1=C(C)NC2=C(C(=O)CCC2)C1c1cc(C(C)(C)C)c2oc(=O)c(C(=O)OCC)cc2c1 (racemic)	13%		1 pM	1.34 µM	
CCC(C)c1cc(C=O)cc2cc(C(=O)OC)c(=O)oc12 (centres undefined)	inactive				
COC(=O)C1=C(C)NC(C)=C(C(=O)OC)C1c1ccccc1[N+](=O)[O-] [NIFEDIPINE]	25%			1.45 µM	Concentration for maximum mineralization (Calvarial osteoblast [6]): 10000 pM; Activity (Calvarial osteoblast [7]): Active
CCC(C)c1cc(C2C(C(=O)OC)=C(C)NC(C)=C2C(=O)OC)cc2cc(C(=O)OC)c(=O)oc12 (centres undefined)	30%	12%	1 pM	1.19 µM	Activity [5]: Non-toxic; Concentration for maximum mineralization (Calvarial osteoblast [6]): 1 pM; Activity (Calvarial osteoblast [7]): Active; Activity (Calvarial osteoblast [8]): Active; Activity (Calvarial osteoblast [9]): Active; Activity (Calvarial osteoblast [10]): Active; Activity (Calvarial osteoblast [11]): Active; Activity (Calvarial osteoblast [12]): Active; Activity (Calvarial osteoblast [13]): Active; Activity (Calvarial osteoblast [14]): Active; Activity (Calvarial osteoblast [15]): Active; fold change (FC) (Calvarial osteoblast [16]): 1.5; fold change (FC) (Calvarial osteoblast [17]): 1.5; fold change (FC) (Calvarial osteoblast [18]): 1.5; fold change (FC) (Calvarial osteoblast [19]): 1.5; fold change (FC) (Calvarial osteoblast [20]): 1.5
CCOC(=O)c1cc2cc(C3C(C(=O)OC)=C(C)NC(C)=C3C(=O)OC)cc(C(C)CC)c2oc1=O (centres undefined)	20%	inactive	10000 pM	1.51 µM	
COC(=O)C1=C(C)NC2=C(C(=O)CCC2)C1c1cc(C(C)(C)C)c2oc(=O)c(C(=O)OC)cc2c1 (racemic)	14%	inactive	100 pM	1.34 µM	
CCOC(=O)c1cc2cc(C3C(C(=O)OC)=C(C)NC(C)=C3C(=O)OC)cc(C(C)(C)C)c2oc1=O	7%	inactive	1 pM	1.04 µM	
CCOC(=O)c1cc2cc(C3C(C(=O)OC)=C(C)NC4=C3C(=O)CCC4)cc(C(C)CC)c2oc1=O (racemic)	12%	inactive	100 pM	1.23 µM	
CCOC(=O)c1cc2cc(C3C(C(=O)OC)=C(C)NC4=C3C(=O)CC(C)(C)C4)cc(C(C)CC)c2oc1=O (racemic)	39%	16%	1 pM	1.19 µM	
COC(=O)C1=C(C)NC2=C(C(=O)CC(C)(C)C2)C1c1cc(C(C)(C)C)c2oc(=O)c(C(=O)OC)cc2c1 (racemic)	10%	inactive	10000 pM	1.53 µM	
CCOC(=O)C1=C(C)NC(C)=C(C(=O)OCC)C1c1cc(C(C)CC)c2oc(=O)c(C(=O)OCC)cc2c1 (centres undefined)	4%	inactive	100 pM	1.23 µM	
CCC(C)c1cc(C2C(C(=O)OC)=C(C)NC3=C2C(=O)CCC3)cc2cc(C(=O)OC)c(=O)oc12 (racemic)	4%	inactive	10000 pM	1.56 µM	
CCOC(=O)C1=C(C)NC2=C(C(=O)CCC2)C1c1cc(C(C)(C)C)c2oc(=O)c(C(=O)OC)cc2c1 (racemic)	4%	inactive	1 pM	1.26 µM	
CCOC(=O)c1cc2cc(C3C(C(=O)OC)=C(C)NC4=C3C(=O)CC(C)(C)C4)cc(C(C)(C)C)c2oc1=O (racemic)	5%		1 pM	1.09 µM	
COC(=O)C1=C(C)NC(C)=C(C(=O)OC)C1c1cc(C(C)(C)C)c2oc(=O)c(C(=O)OC)cc2c1	inactive				
CCOC(=O)c1cc2cc(C3C(C(=O)OC)=C(C)NC4=C3C(=O)CCC4)cc(C(C)(C)C)c2oc1=O (racemic)	10%	inactive	1 pM	1.31 µM	

Source: ChEMBL document CHEMBL2311419, “Discovery of coumarin-dihydropyridine hybrids as bone anabolic agents” (J Med Chem, 2013)
